DENV2 CPE rescue: inhibitors of DENV2 cytopathic effect, primary screen, cell-based, plate reader, single concentration | DENV2-infected cells, cytopathic effect rescue | CPE inhibition, % at 9.99 µM | actives 1.7% (n = 350,000) | AID 651640, 2012; in the data active = CPE inhibition above about 20%, passing the limit was not always enough; inconclusive = no clear call, values can overlap the other calls; tested in BHK-21 cells;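 also: 0% = median of neutral control wells and 100% = median of positive control wells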
ERAP1 HTS inh: human ERAP1 aminopeptidase inhibitors, primary screen, biochemical, single point, plate reader; recombinant ERAP1, Leu-AMC fluorescence, 60 min; AID 652197, 2013; inhibition, % at 10.7 µM; Endoplasmic reticulum aminopeptidase 1 (Homo sapiens), Q9NZ08; actives 0.15% (n = 340,000);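 active = mean replicate inhibition of at least 30%, or all replicates individually reaching that 30% level; inactive = mean below 30% and not every replicate reaching it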;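 also: 0% = neutral control wells and 100% = L-leucinethiol positive control wells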
Target sequence (Q9NZ08 whole entry, looked up): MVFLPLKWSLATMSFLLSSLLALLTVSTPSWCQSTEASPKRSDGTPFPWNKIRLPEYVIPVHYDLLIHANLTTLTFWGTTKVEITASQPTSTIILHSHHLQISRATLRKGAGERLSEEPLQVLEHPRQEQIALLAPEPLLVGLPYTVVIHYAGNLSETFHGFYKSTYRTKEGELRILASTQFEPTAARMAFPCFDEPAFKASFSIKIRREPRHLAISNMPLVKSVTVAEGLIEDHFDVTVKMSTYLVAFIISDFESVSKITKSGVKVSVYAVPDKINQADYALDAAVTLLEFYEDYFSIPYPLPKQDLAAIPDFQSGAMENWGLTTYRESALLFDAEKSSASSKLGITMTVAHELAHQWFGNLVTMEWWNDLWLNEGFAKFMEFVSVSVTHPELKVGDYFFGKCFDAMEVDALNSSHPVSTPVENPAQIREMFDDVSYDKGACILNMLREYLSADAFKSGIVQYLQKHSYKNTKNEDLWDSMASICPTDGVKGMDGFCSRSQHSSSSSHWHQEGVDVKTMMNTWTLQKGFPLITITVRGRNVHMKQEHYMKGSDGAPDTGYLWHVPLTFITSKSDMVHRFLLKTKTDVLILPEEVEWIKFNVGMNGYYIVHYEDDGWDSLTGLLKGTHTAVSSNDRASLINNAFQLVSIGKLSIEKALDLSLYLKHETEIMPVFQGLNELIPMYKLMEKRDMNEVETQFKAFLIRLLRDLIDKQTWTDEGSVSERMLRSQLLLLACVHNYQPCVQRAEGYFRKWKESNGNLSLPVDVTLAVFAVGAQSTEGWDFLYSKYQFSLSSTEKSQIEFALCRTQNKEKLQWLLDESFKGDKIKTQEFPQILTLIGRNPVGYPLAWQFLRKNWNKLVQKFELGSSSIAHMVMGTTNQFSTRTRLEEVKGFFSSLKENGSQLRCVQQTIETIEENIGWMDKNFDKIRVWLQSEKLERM
SIRT5 block: SIRT5 desuccinylase inhibitors, primary screen, biochemical, fluorescence imaging, single point, set 5. Purified SirT5, succinyl-peptide AMC, trypsin-coupled fluorescence. inhibition, % at 15 µM. actives 1.1% (n = 330,000). AID 652115, 2013; in the data active = inhibition above about 15%; inconclusive = no clear call, values can overlap the other calls
PglD DTNB: C. jejuni PglD acetyltransferase inhibitors, primary screen, biochemical, DTNB colorimetric, single point | AID 602405, 2012 | purified PglD enzyme, DTNB colorimetric CoA detection | UDP-N-acetylbacillosamine N-acetyltransferase PglD (Campylobacter jejuni) | actives 0.098% (n = 360,000) | inhibition, % at 12.5 µM; in the data active = inhibition above about 16%, passing the limit was not always enough; inconclusive = no clear call, values can overlap the other calls
E-sel inducer: E-selectin induction in HUVECs, primary screen, imaging, HUVEC, immunofluorescence imaging, single point. P16581. normalized: neutral wells 0, TNF-alpha wells 100. activation, % at 7.58 µM. actives 0.37% (n = 260,000). AID 686992, 2013;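 active = mean E-selectin-positive cell signal at least 10% of the positive control, reached in at least 60% of replicates, without over 20% cell loss; inconclusive = no rule given, readout overlaps actives, possibly toxicity-flagged; inactive = the rest, including those meeting only one limit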
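Assay system: HUVEC, human umbilical vein endothelial cells / Amount: 3,000 HUVEC/well / Controls: TNF-alpha positive control, DMSO neutral control / Compound dosing: single concentration / Medium: EGM-2 over gelatin coat / Evaluation: percent E-selectin-positive cells / Signal: immunofluorescence imaging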
An asterisk follows results filed as active; u = inconclusive; x = not tested or not shown. Hits are enriched below; roughly 2.5% of the tested compounds scored in any of these assays.

SMILES	DENV2 CPE rescue	ERAP1 HTS inh	SIRT5 block	PglD DTNB	E-sel inducer
Nc1[nH]c(C(=O)c2ccccc2)c(-c2cc(F)ccc2Br)c1C(=O)NCCc1c[nH]c2ccccc12	29*	-2	1	x	0
CCCCCNCc1ccc(OCc2ccc(Cl)nc2)c(OC)c1	31*	-2	x	x	x
C[C@]12c3[nH]c4ccccc4c3CCN1C(=O)C(CC(=O)NCc1cccc(C(F)(F)F)c1)C[C@@H]2C(=O)N1CCOCC1 (stereo partly specified)	5	0	2	5	3
COc1ccc(C2CC(c3ccc(C)o3)=NN2C(C)=O)cc1 (stereo unspecified)	34*	-5	0	x	x
C[C@@H]1CCCCO[C@H](CN(C)C(=O)Nc2ccc(C(F)(F)F)cc2)[C@@H](C)CN([C@H](C)CO)C(=O)c2cc(NS(=O)(=O)c3ccccc3)ccc2O1	37*	-3	3	-1	0
CC1(C)NC(=O)N(CC(=O)OCC(=O)NC(=O)c2ccccc2)C1=O	-8	64*	2	x	0
C[C@H](CO)N1C[C@H](C)[C@@H](CN(C)S(=O)(=O)c2ccc(F)cc2)Oc2ccc(NS(C)(=O)=O)cc2CC1=O	10	3	-3	1	311*
COc1ccc(S(=O)(=O)N[C@H]2C=C[C@@H](CC(=O)NCCc3ccncc3)O[C@H]2CO)cc1	3	-2	29*	-2	0
COc1cccc(-c2ccc3c(c2)[C@H]2[C@H](CCN2C(=O)c2ccccc2F)[C@@H](CO)N3C)c1	-5	x	x	-2	0
COc1ccc2c3c([nH]c2c1)[C@H](CO)N(C(=O)c1cnccn1)CC31CCN(S(C)(=O)=O)CC1	68*	3	-5	x	0
C[C@@H]1CCCCO[C@@H](CN(C)Cc2ccc(C(F)(F)F)cc2)[C@H](C)CN([C@@H](C)CO)C(=O)c2cc(NS(=O)(=O)c3ccc(Cl)cc3)ccc2O1	-1	0	18*	3	0
Cc1ccccc1-c1csc(C(C)(O)c2ccccc2)n1 (stereo unspecified)	31*	-2	0	-6	0
CCOC(=O)N1CCN(C(=O)c2cc3cc(C)ccc3[nH]2)CC1	-15	-2	2	-2	1
C[C@H](CO)N1C[C@H](C)[C@H](CN(C)Cc2ccc3c(c2)OCO3)OCCCC[C@H](C)Oc2ccc(NC(=O)NC3CCCCC3)cc2C1=O	26*	4	0	-2	0
C[C@@H]1CCCCO[C@@H](CN(C)Cc2ccc(Cl)c(Cl)c2)[C@H](C)CN([C@H](C)CO)C(=O)c2cc(NC(=O)c3ccccc3)ccc2O1	6	-1	11	-2	0
Cc1cccc(C)c1NC(=O)N1CCCCCCC1	5	-4	28*	x	0
CC(C)C[C@@H](CN1CCCC1CN1C(=S)NC[C@@H]1Cc1ccc(O)cc1)N1C[C@H](Cc2ccccc2)N(CC2CCCCCC2)C1=S (stereo partly specified)	-10	x	-3	-2	0
Cc1cnc(NC(=O)C2CC(=O)N(c3cccc(Cl)c3)C2)s1 (stereo unspecified)	33*	-2	1	-2	0
Cc1noc(C)c1NC(=O)N(C)C[C@H]1Oc2ncc(C#CCN(C)C)cc2C(=O)N([C@@H](C)CO)C[C@@H]1C	3	1	0	-4	0
C[C@H](CO)N1C[C@H](C)[C@H](CN(C)Cc2ccc(C(F)(F)F)cc2)Oc2c(NC(=O)c3nc4ccccc4s3)cccc2C1=O	-2	-1	28*	9	-3
Cn1ccc2c(N3CCOCC3)cc3c(c21)C1CCC3O1 (stereo unspecified)	48*	-2	-14	-1	-2
Cc1ccc(S(=O)(=O)N(C)C[C@H]2Oc3cc(C#Cc4ccncc4)ccc3S(=O)(=O)N([C@@H](C)CO)C[C@H]2C)cc1	64*	0	18*	-11	x
N=c1n(CCN2CCCCC2)c2ccccc2n1CC(=O)c1ccc(Cl)c(Cl)c1	-14	6	0	3	0
O=C(NC1CC1)C1CCN(S(=O)(=O)c2ccc(Cl)cc2)CC1	-2	-4	x	-1	0
COc1ccc(NC(=O)Nc2cccc3c2O[C@@H](CN(C)C(=O)Nc2ccc(F)cc2)[C@H](C)CN([C@H](C)CO)C3=O)cc1	-2	3	4	-2	-3
SMILES	DENV2 CPE rescue	ERAP1 HTS inh	SIRT5 block	PglD DTNB	E-sel inducer
Cc1ccc(S(=O)(=O)/N=C(/Nc2nc(C)cc(C)n2)N2CCOCC2)cc1	x	x	x	-6	x
CO[C@@H]1CN(C)C(=O)c2ccc(NC(=O)CC(F)(F)F)cc2OC[C@H](C)N(C(C)=O)C[C@@H]1C	108*	0	x	x	0
CCCc1nnc(SCC(=O)Nc2ccc3c(c2)OCCO3)n1CCOC	1	-1	-4	-7	x
CCCC#Cc1ccc([C@H]2[C@H]3CN(C(=O)NC4CCCC4)CC(=O)N3[C@H]2CO)cc1	11	2	2	x	0
O=c1c(OC2OC(CO)C(O)C(O)C2O)c(-c2ccc(O)c(O)c2)oc2cc(O)cc(O)c12 (stereo unspecified)	x	56*	x	-6	0
O=C(c1ccccc1)c1coc2ccc(O)c(Cl)c12	x	3	22*	-4	x
Cc1cccc(S(=O)(=O)N2CCCCN3[C@H](CO)[C@H](c4ccc(-c5ccccc5)cc4)[C@H]3C2)c1	-1	-1	13	1	x
C[C@H]1CN([C@@H](C)CO)S(=O)(=O)c2ccc(C#Cc3ccc(F)cc3)cc2O[C@H]1CN(C)S(=O)(=O)c1ccc(F)cc1	2	0	29*	-2	0
COc1ccc2c3c([nH]c2c1)[C@H](CO)N(Cc1cc(F)ccc1F)CC31CN(C)C1	13	40*	-3	x	-1
O=C(Nc1ccccc1F)N1C[C@@H]2[C@H](c3ccccc31)[C@H](CO)N2C(=O)c1ccccn1	3	2	1	1	1
Cc1ccc(-c2cnc3c(c2)C(=O)N([C@@H](C)CO)C[C@H](C)[C@@H](CN(C)C(=O)c2ccccc2)O3)cc1	-3	5	1	3	1
C[C@@H]1CCCCO[C@@H](CN(C)C(=O)c2ccccc2)[C@H](C)CN([C@@H](C)CO)C(=O)c2cc(NS(=O)(=O)c3ccc(Cl)cc3)ccc2O1	-10	-1	-2	1	0
COc1cccc(NC(=O)CSCc2cc(=O)n3nc(C4CC4)sc3n2)c1	1	3	-1	-4	x
O=C(NC1CCCC1)C(c1ccco1)N1CCN(c2c(Cl)cncc2Cl)CC1 (stereo unspecified)	24*	-3	1	x	2
COC(=O)C1=C(C(=O)OC)[C@@H]2Nc3ccccc3[C@@]23C[C@@H](C(=O)OC)N(C(=O)CC(C)C)C3=N1	-19	5	21*	1	0
C[C@@H]1CCCCO[C@H](CN(C)Cc2ccc(C(F)(F)F)cc2)[C@@H](C)CN([C@H](C)CO)C(=O)c2cc(NS(=O)(=O)c3ccc(Cl)cc3)ccc2O1	-3	4	-1	-2	0
O=C(O)CCCC(=O)N1CCc2cc(S(=O)(=O)N3CCc4ccccc43)ccc21	18	6	28*	4	x
